Assay results: ChEMBL document CHEMBL1135021, “Biotinylated lithocholic acids for affinity chromatography of mammalian DNA polymerases alpha and beta” (Bioorg Med Chem Lett, 2002)
pIC50, pKi: −log10 of the molar value.

How the values were obtained:
DNA polymerase beta [1] = molecular target: T1, DNA polymerase beta (Rattus norvegicus, UniProt P06766); test: Inhibition constant at a concentration of 10 uM on rat DNA polymerase beta as a function of nucleotide substrate concentration
Outline: (§1)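 Kinetic runs used calf thymus pol α or rat pol β (0.05 units each) preincubated with compound at 0 °C for 10 min in Tris–HCl pH 7.5/DTT/glycerol/EDTA buffer. Either poly(dA)/oligo(dT)12–18 (2/1) template-primer or dTTP substrate was varied. Km and Vmax came from double reciprocal plots, Ki from Dixon plots.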

DNA polymerase beta [2] = molecular target: T1, DNA polymerase beta; test: Inhibition constant at a concentration of 10 uM on rat DNA polymerase beta as a function of template primer dose; outline: as §1
DNA polymerase beta [3] = molecular target: T1, DNA polymerase beta; test: Inhibitory effect on the activity of mammalian DNA polymerase beta was determined by inhibitory dose curves
Outline: (§2)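 Calf thymus pol α (immunoaffinity-purified) and rat pol β, 0.05 units each final, with poly(dA)/oligo(dT)12–18 (2/1) and dTTP. Compounds in DMSO, sonicated 30 s, then preincubated with enzyme at 0 °C for 10 min in 50 mM Tris–HCl pH 7.5, 1 mM DTT, 50% glycerol, 0.1 mM EDTA. Mixtures added to standard reactions; activity without compound taken as 100%. IC50 from dose–response curves.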

Nucleic Acid [4] = test: Inhibition constant at a concentration of 5 uM on calf DNA polymerase alpha as a function of nucleotide substrate concentration; format: nucleic-acid assay, Bos taurus; outline: as §1
Nucleic Acid [5] = test: Inhibitory effect on the activity of mammalian DNA polymerase alpha was determined by inhibitory dose curves; format: nucleic-acid assay, Bos taurus; outline: as §2
Nucleic Acid [6] = test: Inhibition constant at a concentration of 5 uM on calf DNA polymerase alpha as a function of template primer dose; format: nucleic-acid assay, Bos taurus; outline: as §1
DNA polymerase beta [7] = molecular target: T1, DNA polymerase beta; test: Inhibitory effect on the activity of rat DNA polymerase beta was determined by inhibitory dose curves
Outline: (§3)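 Rat DNA pol β, 0.05 units, with poly(dA)/oligo(dT)12-18 template-primer and dTTP substrate. Compounds in DMSO at various concentrations, sonicated 30 s, then preincubated with enzyme in 50 mM Tris–HCl pH 7.5, 1 mM DTT, 50% glycerol, 0.1 mM EDTA at 0 °C for 10 min before addition to the reaction mix. Activity without compound was set as 100%, and IC50 was read from dose–response curves.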

Nucleic Acid [8] = test: Inhibition constant at a concentration of 25 uM on calf DNA polymerase alpha as a function of nucleotide substrate concentration; format: nucleic-acid assay, Bos taurus
Outline: (§4)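 Calf thymus DNA pol α (immunoaffinity-purified), 0.05 units. Compound in DMSO, sonicated 30 s, preincubated with enzyme in 50 mM Tris–HCl pH 7.5, 1 mM DTT, 50% glycerol, 0.1 mM EDTA at 0 °C for 10 min. Activity measured varying poly(dA)/oligo(dT)12-18 (2/1) template-primer or dTTP nucleotide substrate. Km and Vmax were taken from double reciprocal plots and Ki from Dixon plots.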

Nucleic Acid [9] = test: Inhibitory effect on the activity of calf thymus DNA polymerase alpha was determined by inhibitory dose curves; format: nucleic-acid assay, Bos taurus
Outline: as §3, with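 “Calf thymus” for “Rat”, “α (immunoaffinity-purified),” for “β,”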

Nucleic Acid [10] = test: Inhibition constant at a concentration of 25 uM on calf DNA polymerase alpha as a function of template primer dose; format: nucleic-acid assay, Bos taurus; outline: as §4
DNA polymerase beta [11] = molecular target: T1, DNA polymerase beta; test: Inhibition constant at a concentration of 5 uM on rat DNA polymerase beta as a function of template primer dose
Outline: (§5)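 Rat DNA pol β (0.05 units final) with poly(dA)/oligo(dT)12-18 (2/1) as template-primer and dTTP as nucleotide substrate. Inhibitor was dissolved in DMSO, sonicated 30 s, then preincubated with enzyme at 0 °C for 10 min in 50 mM Tris-HCl pH 7.5, 1 mM DTT, 50% glycerol and 0.1 mM EDTA. The mix was added to standard reactions with template-primer or dTTP varied. Ki came from double-reciprocal and Dixon plots.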

DNA polymerase beta [12] = molecular target: T1, DNA polymerase beta; test: Inhibition constant at a concentration of 5 uM on rat DNA polymerase beta as a function of nucleotide substrate concentration; outline: as §5

SMILES: C[C@H](CCC(=O)O)[C@H]1CC[C@H]2[C@@H]3CCC4C[C@@H](OC(=O)CCNC(=O)CCCCCNC(=O)CCCCCNC(=O)CCCCC5SCC6NC(=O)NC65)CC[C@]4(C)[C@H]3CC[C@]12C (stereo partly specified)
- pKi (DNA polymerase beta [1]): 4.70
- pKi (DNA polymerase beta [2]): 4.89
- pIC50 (DNA polymerase beta [3]): 4.49
- pKi (Nucleic Acid [4]): 5.26
- pIC50 (Nucleic Acid [5]): 5.00
- pKi (Nucleic Acid [6]): 5.11

SMILES: C[C@H](CCC(=O)O)[C@H]1CC[C@H]2[C@@H]3CCC4C[C@@H](O)CC[C@]4(C)[C@H]3CC[C@]12C (stereo partly specified)
- pIC50 (DNA polymerase beta [7]): 4.96
- pKi (Nucleic Acid [8]): 4.65
- pIC50 (Nucleic Acid [9]): 4.40
- pKi (Nucleic Acid [10]): 4.82
- pKi (DNA polymerase beta [11]): 5.33
- pKi (DNA polymerase beta [12]): 5.18

SMILES: C[C@H](CCC(=O)O)[C@H]1CC[C@H]2[C@@H]3CCC4C[C@@H](OC(=O)CCNC(=O)CCCCC5SCC6NC(=O)NC65)CC[C@]4(C)[C@H]3CC[C@]12C (stereo partly specified)
- pIC50 (DNA polymerase beta [7]): 4.51
- pIC50 (Nucleic Acid [9]): 4.54

SMILES: C[C@H](CCC(=O)O)[C@H]1CC[C@H]2[C@@H]3CCC4C[C@@H](OC(=O)CCNC(=O)CCCCCNC(=O)CCCCC5SCC6NC(=O)NC65)CC[C@]4(C)[C@H]3CC[C@]12C (stereo partly specified)
- pIC50 (DNA polymerase beta [7]): 4.34
- pIC50 (Nucleic Acid [9]): 4.38
